ChEMBL document CHEMBL3576809, “Thiasporines A-C, thiazine and thiazole derivatives from a marine-derived Actinomycetospora chlora” (J Nat Prod, 2015)
Calls of active or inactive are those of the source. No cut-off for these calls is given here.

Tests used:
Format in all cases: functional, cell-based
HCC44 [1] = assay: Cytotoxicity against human HCC44 cells assessed as cell viability at 0.001 to 50 uM after 96 hrs by Cell Titer Glo assay
Procedure, shortened: (§1)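 Cells grown in RPMI/L-glutamine with 1000 U/mL penicillin, 1 mg/mL streptomycin and 5% FBS at 37 °C, 5% CO2, then plated in 384-well plates overnight. Compounds in DMSO were added at final 50 μM to 1 nM (0.5% DMSO final) for 96 h. CellTiter-Glo (1:2 in medium) was added, 10 min at room temperature, and luminescence normalized to DMSO-only wells.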

HCC366 [2] = assay: Cytotoxicity against human HCC366 cells assessed as cell viability at 0.001 to 50 uM after 96 hrs by Cell Titer Glo assay; procedure, shortened: as §1
A549 [3] = assay: Cytotoxicity against human A549 cells assessed as cell viability at 0.001 to 50 uM after 96 hrs by Cell Titer Glo assay; procedure, shortened: as §1
NCI-H2122 [4] = assay: Cytotoxicity against human NCI-H2122 cells assessed as cell viability at 0.001 to 50 uM after 96 hrs by Cell Titer Glo assay; procedure, shortened: as §1
HCC366 [5] = assay: Cytotoxicity against human HCC366 cells assessed as cell viability up to 24 uM after 96 hrs by Cell Titer Glo assay
Procedure, shortened: (§2)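 NSCLC lines were kept in RPMI/L-glutamine with penicillin, streptomycin and 5% FBS (37 °C, 5% CO2) and seeded in 384-well plates overnight. DMSO-dissolved compounds were added (final DMSO 0.5%) and incubated 96 h. Viability was read as CellTiter-Glo luminescence after 10 min at room temperature and normalized to untreated cell-plus-DMSO wells.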

NCI-H2122 [6] = assay: Cytotoxicity against human NCI-H2122 cells assessed as cell viability after 96 hrs by Cell Titer Glo assay; conditions: NCI-H2122, 96 h; procedure, shortened: as §2
A549 [7] = assay: Cytotoxicity against human A549 cells assessed as cell viability up to 24 uM after 96 hrs by Cell Titer Glo assay; procedure, shortened: as §2
HCC44 [8] = assay: Cytotoxicity against human HCC44 cells assessed as cell viability up to 24 uM after 96 hrs by Cell Titer Glo assay; procedure, shortened: as §2

Row | SMILES | Activity (HCC44 [1]) | Activity (HCC366 [2]) | Activity (A549 [3]) | Activity (NCI-H2122 [4]) | Activity (HCC366 [5]) | IC50 (NCI-H2122 [6]) | Activity (A549 [7]) | Activity (HCC44 [8])
1 | CNc1ccccc1-c1nc(C(=O)OC)cs1 | inactive | inactive | inactive | inactive | – | – | – | –
2 | CNc1ccccc1-c1nc(C(=O)O)cs1 | inactive | inactive | inactive | inactive | – | – | – | –
3 | Nc1ccccc1-c1nc(=O)c(O)cs1 | – | – | – | – | inactive | 5.4 µM | inactive | inactive
